This is one part of a sample in which hits are shown more often than they occur.
H69AR growth 86K: proliferation blockers of H69AR lung cancer cells, primary screen, cell-based, human, 86K library; viability, % at 10 µM; H69AR lung tumor viability, ATP luminescence, 72 h; active compounds read low; 85,000 compounds, 6% hits; AID 598, 2007;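 active = viability at or below 40%; inactive = viability above 40%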;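 note: multidrug resistant small cell line overexpressing MRP-1 efflux transporter; 100% = mean luminescence of untreated control wells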
HUVEC inhibit: inhibitors of HUVEC proliferation, primary screen, cell-based, 384-well; 86,000 compounds, 1.1% hits; CellTiter-Glo luminescence, 72 h; active compounds read low; viability, % at 10 µM (by protocol);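 active = viability at or below 30%; inactive = viability above 30%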;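 note: 100% = median luminescence of DMSO-only cell control wells on each plate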
Fibroblast inh: antiproliferative effect on LL 47 fibroblasts – human, LL 47 cells, CellTiter-Glo luminescence, primary screen. LL 47 human lung fibroblast viability, ATP luminescence; active compounds read low. viability, % at 10 µM. 85,000 compounds, 1.1% hits;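 active = viability at or below 50% in the single dose screen; inactive = viability above 50%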;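 note: compound exposure lasted 72 h before the ATP readout; 100% = median luminescence of untreated cell-only wells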
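Test system: LL 47 human lung fibroblasts / Quantity: 1,150 cells in each well / Medium: IMEM growth medium with 15% fetal bovine serum / Incubation: 72 h compound exposure at 37 °C after overnight plating / Detection: CellTiter-Glo luminescence measuring cellular ATP / Read-out: % viability versus median cells-only luminescence / Benchmarks: cell-only wells, no compound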
bCat KO growth: primary screen for growth suppressors in beta-catenin knockout HCT116 cells (colon tumor, human); HCT116 beta-catenin knockout viability, CellTiter-Glo, 60 h; active compounds read low; viability, % at 10 µM; 140,000 compounds, 1.5% hits; AID 818, 2007;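 active = viability at or under a set limit, the compound median less 4 SD, cut at about 6% in these data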;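 note: 0% = Hyamine 1622 control at 20 µM and 100% = untreated cell control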
HCT116 PTEN-null: growth suppression of PTEN-null HCT116, primary screen, cell-based, CellTiter-Glo. HCT116 PTEN-null viability, 60 h; active compounds read low. 140,000 compounds, 1.2% hits. viability, % at 10 µM;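 active = viability at or below a set limit, 4 SD under the median of all tested compounds, cut at about 3.7% in these data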;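 note: PTEN knockout HCT116 line with beta catenin targeted HCT116 as companion control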
The depositor's hits bear a star; · = no result shown.

SMILES | H69AR growth 86K | HUVEC inhibit | Fibroblast inh | bCat KO growth | HCT116 PTEN-null
Cc1coc(NC(=O)CSc2nc(-c3ccncc3)cc(C(F)(F)F)c2C#N)n1 | 38.0* | 88.0 | 99.0 | 91.6 | 82.1
CC(C)CCn1c(O)c(N=Nc2ccccn2)c2ccccc21 | · | · | · | 88.5 | 89.4
CCCCNS(=O)(=O)c1ccc2nc(SCC(=O)Nc3sccc3C#N)[nH]c2c1 | 21.4* | 50.2 | 94.3 | 47.2 | 53.8
CN(C)CCCN(C(=O)c1cc2ccccc2oc1=O)c1nc2c(F)cccc2s1 | · | · | · | 94.8 | 113.5
COc1ccc(S(=O)(=O)CCC(=O)N(C)c2ccc(OC)cc2OC)cc1 | 93.8 | 103.3 | 103.3 | 0.5* | 0.4*
CCN1C(=O)/C(=C2/C=Cc3ccccc3N2C)OC1=S | 27.9* | 88.3 | 90.5 | 10.1 | 15.4
COc1ccc(-n2nnnc2SCC(=O)c2cccc(OC)c2)cc1 | 86.4 | 57.5 | 98.8 | 35.9 | 46.1
Cc1cc(C(=O)NCCN2CCN(c3cccc(Cl)c3)CC2)n(-c2ccccc2)n1 | 29.1* | 52.9 | 58.1 | 9.5 | 18.9
O=C1CC(c2ccccc2)Cc2nc3ncnn3cc21 (centres undefined) | 85.3 | 99.4 | 94.8 | 57.2 | 59.5
COc1cc(NC(=O)c2cccs2)c(C(=O)OCC(=O)NCc2ccccc2)cc1OC | 6.7* | 18.9* | 87.9 | 103.7 | 107.0
Oc1ccc(CN2CCN(Cc3ccccc3)CC2)c2cccnc12 | 2.0* | 105.9 | 94.8 | 2.4* | 2.0*
CCCCCOc1ccc(Br)cc1/C(C)=N/NC1=NCCN1 | 2.3* | 6.4* | 92.5 | 3.1* | 4.4
C=C1C(O)C[C@H]2C(=C)CCC3[C@H](OC(=O)[C@]3(O)CO)[C@@H]12 (some centres undefined) | · | · | · | 0.7* | 0.5*
COc1ccccc1NC(=O)Cn1nnc(-c2ccccc2NC(=O)c2ccco2)n1 | 15.9* | 38.8 | 47.4* | 87.8 | 102.5
Cc1cc(C)nc(NS(=O)(=O)c2ccc(NC(=S)NC(=O)CC(C)C)cc2)n1 | 111.3 | 94.9 | 101.9 | 95.3 | 96.8
Cc1cccc(N2CCN(c3nc4ccc(Cl)cc4n4cnnc34)CC2)c1C | 2.1* | 13.6* | 28.8* | 0.8* | 1.0*
O=c1c2ccccc2nc(/C=C/c2ccc([N+](=O)[O-])cc2)n1CCCO | · | · | · | 55.5 | 55.6
CSc1nsc(/C=C/Nc2cccc(Cl)c2)c1C#N | 29.2* | 92.6 | 96.9 | 65.7 | 62.5
O=C(Nc1nc(-c2ccccc2)cs1)c1ccc2c(c1)S(=O)(=O)c1ccccc1C2=O | · | · | · | 4.0* | 2.5*
C[N+](C)(C)c1ccc(/C=N/Nc2nc(Cl)c(C#N)c(Cl)c2Cl)cc1 | · | · | · | 54.5 | 68.7
CC(C)CNc1nnnc2c1sc1nc(N3CCOCC3)c3c(c12)CC(C)(C)SC3 | · | · | · | 45.1 | 40.9
O=C(Nc1ccccc1)c1ccc(NCc2ccco2)c(S(=O)(=O)N2CCOCC2)c1 | 39.3* | 85.5 | 94.2 | 73.6 | 89.0
Cc1ccc(S(=O)(=O)c2c(C)nn(C(C)(C)C)c2OC(=O)C(C)(C)C)cc1 | 95.1 | 89.0 | 96.0 | 75.2 | 96.2
CC(C)NC(=O)c1ccc2c(c1)S(=O)(=O)c1ccccc1C2=O | 82.6 | 105.2 | 106.8 | 104.2 | 102.4
COc1cccc(NC(=O)CCc2nc(-c3ccccc3F)no2)c1 | 89.3 | 82.2 | 99.8 | 103.6 | 109.5
SMILES | H69AR growth 86K | HUVEC inhibit | Fibroblast inh | bCat KO growth | HCT116 PTEN-null
Cc1ccc(S(=O)(=O)N(C)C)cc1NC(=O)CSc1ncc(C(F)(F)F)cc1Cl | · | · | · | 1.3* | 90.8
CN(C)c1cccc(C(=O)N/N=C/c2ccsc2)c1 | · | · | · | 95.6 | 86.6
Cc1ccc(NC(=O)NNc2cccc(Cl)n2)cc1 | · | · | · | 95.0 | 101.8
NC(=O)c1cccnc1Nc1ccccc1Cl | · | · | · | 98.0 | 99.5
CSCCOC(=O)c1[nH]c2c(c1C)C(=O)CC(c1ccco1)C2 (centres undefined) | 36.6* | 50.0 | 55.0 | 10.3 | 13.0
CC(C)(C)/C(O)=C/c1nc2ccccc2[nH]c1=O | · | · | · | 93.7 | 100.5
CCCCOc1ccc(C(=O)NNC(=S)NC(=O)CC)cc1 | · | · | · | 4.5* | 4.8
Cc1cc(Cl)c(OCCCNCc2ccccc2)c(Br)c1 | · | · | · | 1.5* | 1.2*
CCCC1=C(C(=O)OCC)C(c2c(C)nn(-c3ccccc3)c2Cl)C(C#N)=C(N)O1 (centres undefined) | 75.6 | 93.4 | 98.6 | 85.2 | 83.3
COC(=O)c1cc(NC(=O)c2cccc(C(F)(F)F)c2)c(=O)oc1C/C=N/OCc1cccc(Cl)c1Cl | 12.6* | 79.0 | 99.2 | 107.5 | 90.2
O=C1c2ccccc2-c2onc3c(Oc4ccccc4)cc(O)c1c23 | 25.2* | 63.1 | 88.9 | 67.5 | 76.8
CC(CCc1ccccc1)NC(=O)c1cccs1 (centres undefined) | · | · | · | 106.6 | 101.3
Cc1cc(C)c(S(C)(=O)=O)c(Sc2ccc(Cl)cc2)n1 | · | · | · | 103.2 | 95.0
CS(=O)(=O)N1CCN(c2ccc(NC(=O)c3ccc(-c4ccc(Cl)cc4)o3)cc2)CC1 | 28.5* | 38.4 | 71.8 | 84.8 | 88.9
Cc1cc2c(c(=O)n1Cc1cccnc1)C(Cc1ccccc1)C(C#N)=C(N)O2 (centres undefined) | 86.2 | 87.3 | 100.3 | 98.8 | 106.0
CCOc1c(Br)ccc2c1sc1nc[nH]c(=O)c12 | 79.2 | 25.7* | 98.9 | 91.5 | 86.4
COC(=O)C(C)Sc1nc2c([nH]c3ccccc32)c(=O)n1C (centres undefined) | 38.8* | 82.0 | 99.3 | 46.4 | 39.0
NC(=O)C1CCN(c2nc(C3CC3)nc3c2nnn3Cc2ccccc2)CC1 | 78.1 | 93.2 | 94.2 | 102.2 | 109.8
Cc1ccc(S(=O)(=O)N(C)c2ccc(C(=O)N3CCN(Cc4ccc5c(c4)OCO5)CC3)cc2)cc1 | 24.7* | 91.3 | 94.9 | 13.6 | 18.4
O=C1c2ccccc2C2=Nc3ccccc3SC(c3cccc(F)c3)C12 (centres undefined) | · | · | · | 2.2* | 3.5*
CCOC(=O)Cn1c2ccccc2c2nc3ccccc3nc21 | 6.1* | 107.2 | 96.1 | 21.1 | 43.5
COc1ccccc1/C=C/C1(C(=O)NC2CCCC2)CC(=O)N1c1ccc(F)cc1 (centres undefined) | 0.5* | 34.8 | 1.9* | 16.6 | 14.8
O=C(NCC1CCCO1)C(=O)NCC(c1ccco1)N1CCN(c2ccccc2F)CC1 (centres undefined) | · | · | · | 93.4 | 84.0
Cc1cccc(Nc2nc(-c3ccc4c(c3)OCCO4)cs2)c1 | 22.1* | 73.2 | 114.1 | 74.2 | 80.4
CC(C)(C)n1nnnc1CN1CCSCC1 | 93.3 | 102.4 | 102.3 | 93.2 | 96.4
Cc1cc(O)c(-c2cc(C(=O)Nc3ccc(S(=O)(=O)N4CCOCC4)cc3)[nH]n2)cc1C | 33.0* | 45.4 | 48.6* | 15.2 | 8.6
CC(C)(C)c1cccc(/C=N/O)c1O | 104.2 | 106.9 | 102.1 | 83.5 | ·
Cc1ccc(-n2c(C)c3c(C)nnc(C)c3c2C)cc1 | 81.3 | 86.9 | 101.6 | · | ·
Cc1ccc(-c2nnc(SCC(=O)NC3CCS(=O)(=O)C3)nc2-c2ccc(C)cc2)cc1 (centres undefined) | · | · | · | 90.8 | 85.1
CC(=O)Nc1ccc(S(=O)(=O)N2CCOCC2)cc1 | 94.7 | 103.0 | 112.9 | 89.8 | 94.0
